Consider 3 compounds from ChEMBL document CHEMBL4265989, “ω-Hydroxylation of α-tocopheryl quinone reveals a dual function for cytochrome P450-4F2 in vitamin E metabolism” (Bioorg Med Chem, 2018).

Format in all cases: ADME
Data set [1] concerns the target T1, Cytochrome P450 4F2 (Homo sapiens, UniProt P78329).
T1 sequence (P78329 whole entry): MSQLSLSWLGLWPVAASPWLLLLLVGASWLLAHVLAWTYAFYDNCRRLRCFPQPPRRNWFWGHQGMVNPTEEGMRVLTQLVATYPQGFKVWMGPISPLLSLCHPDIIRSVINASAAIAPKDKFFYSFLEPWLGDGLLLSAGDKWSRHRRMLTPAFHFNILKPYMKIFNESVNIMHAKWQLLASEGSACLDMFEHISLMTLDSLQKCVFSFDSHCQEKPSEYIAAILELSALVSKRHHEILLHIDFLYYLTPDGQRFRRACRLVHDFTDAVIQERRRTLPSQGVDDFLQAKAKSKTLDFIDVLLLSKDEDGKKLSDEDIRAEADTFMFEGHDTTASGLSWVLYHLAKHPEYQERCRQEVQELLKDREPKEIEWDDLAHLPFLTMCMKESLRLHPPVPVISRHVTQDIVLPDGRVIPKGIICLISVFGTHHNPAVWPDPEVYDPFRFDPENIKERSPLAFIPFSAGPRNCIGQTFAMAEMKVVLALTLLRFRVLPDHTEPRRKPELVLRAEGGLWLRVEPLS
As to the kind of experiment: Drug level in human liver microsomes treated with BSA bound d6-alpha-tocopheryl quinone assessed as CYP4F2-mediated compound formation at 4.4 mM preincubated for 10 mins followed by NADPH addition measured after 20 mins by LS-MS analysis. In a few lines:
(§1)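 Pooled human liver microsomes (20 mg/ml protein) in 100 mM KH2PO4 pH 7.2. d6-αTQ–BSA complex added from a 4.4 mM stock. Preincubated 10 min at 37 °C, then NADPH added to 1 mM final (NAD at 1 mM if used); 20 min at 37 °C, then chilled on ice. d0-ω-hydroxy-αTQ added as internal standard, extracted with ethyl acetate then hexanes:MTBE. Read-out by positive-ion C18 LC-MS.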

The target of data set [2] is T1, Cytochrome P450 4F2. Nature of the data set: Drug level in human liver microsomes treated with BSA bound d6-alpha-tocopheryl quinone assessed as CYP4F2-mediated compound formation by measuring compound retention time at 4.4 mM preincubated for 10 mins followed by NADPH addition measured after 20 mins by LS-MS analysis. In a few lines: as §1
Data set [3] has as its target T1, Cytochrome P450 4F2. Nature of the data set: Drug level assessed as recombinant human CYP4F2 expressed in insect cell microsomes-mediated compound formation treated with BSA bound d6-alpha-tocopheryl quinone at 10 uM preincubated for 10 mins followed by NADPH addition measured after 20 mins in presence of recombinant human CYP reductase and cytochrome b5 by LS-MS analysis. The settings on record: recombinant enzyme. The procedure, abridged: (§2)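 Insect cell microsomes co-expressing recombinant human CYP4F2, cytochrome b5 and NADPH P450 reductase (100 pmol CYP/mL) in 100 mM KH2PO4 pH 7.2 with d6-αTQ–BSA complex (10 μM). Preincubated 10 min at 37 °C, then NADPH added to 1 mM final; 20 min at 37 °C, then chilled on ice. Internal standard d0-ω-hydroxy-αTQ added, extracted with ethyl acetate then hexanes:MTBE. Products identified by reversed-phase C18 LC-MS retention time and mass spectra.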

The target of data set [4] is T1, Cytochrome P450 4F2. Nature of the data set: Drug level assessed as recombinant human CYP4F2 expressed in insect cell microsomes-mediated compound formation by measuring compound retention time treated with BSA bound d6-alpha-tocopheryl quinone at 10 uM preincubated for 10 mins followed by NADPH addition measured after 20 mins in presence of recombinant human CYP reductase and cytochrome b5 by LS-MS analysis. The settings on record: recombinant enzyme. In a few lines: as §2

Take `[2H]C([2H])([2H])C1=C(C)C(=O)C(CC[C@](C)(O)CCC[C@H](C)CCC[C@H](C)CCCC(C)CO)=C(C([2H])([2H])[2H])C1=O` (stereo not given in full): the Drug metabolism entry on Cytochrome P450 4F2 [1] and at Cytochrome P450 4F2 [3] was “Metabolite_Detected” throughout. For the same compound, the Retention_time on Cytochrome P450 4F2 [2] and on Cytochrome P450 4F2 [4] was 8.8 min in each case.
Turning to `[2H]C([2H])([2H])C1=C(C)C(=O)C(CC[C@](C)(O)CCC[C@H](C)CCC[C@H](C)CCCC(C)C(=O)O)=C(C([2H])([2H])[2H])C1=O` (stereo not given in full), the Drug metabolism result on Cytochrome P450 4F2 [1] and on Cytochrome P450 4F2 [3] was “Metabolite_Detected” throughout. Besides, the results for the Retention_time at Cytochrome P450 4F2 [2] and on Cytochrome P450 4F2 [4] were 7.1 min and 7.42 min, respectively.
As to `[2H]C([2H])([2H])C1=C(C)C(=O)C(CC[C@](C)(O)CCC[C@H](C)CCC[C@H](C)CCCC(C)C)=C(C([2H])([2H])[2H])C1=O`, on Cytochrome P450 4F2 [1], the Drug metabolism entry is listed as “Metabolite_Detected”. In addition, at Cytochrome P450 4F2 [2], the Retention_time is 11.87 min.
